{
  "source": "paper PMC11406440",
  "about": "(Food and chemical toxicology : an international journal …, 2024)",
  "key": {"B6C3F1 mice": {"system": "B6C3F1 mice", "test": "Histopathology", "format": "in vivo", "settings": "for Liver: bile, increased, hepatocyte, minimal (incidence) / Liver: hypertrophy, hepatocyte, marked (incidence) / Liver: infiltrate, mononuclear cell, mild (incidence) / Liver: infiltrate, mononuclear cell, minimal (incidence) / Liver: necrosis, mild (incidence) / Liver: necrosis, minimal (incidence) / Liver: pigment macrophage, minimal (incidence) / Spleen: decreased cellularity, lymphocyte, mild (incidence): mice affected of 5", "method_in_brief": "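Female B6C3F1 mice (5/group) received 25 μl/ear of acetone vehicle or 1.25–5% w/v test compound daily on both ears for 28 days, with necropsy about 24 h later. Liver, half spleen, half ear pinna and right kidney were fixed in 10% formalin, paraffin-embedded, cut at 5 μm and H&E-stained. A veterinary pathologist scored them per STP guideline, grades 1 (minimal) to 5 (severe).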"}, "liver": {"system": "liver", "test": "Liver gene expression", "format": "in vivo, B6C3F1 mice", "method_in_brief": "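Mice were dosed daily on both ears (25 μl/ear; acetone vehicle or 1.25, 2.5, 5% w/v) for 28 days. Half an ear pinna or the caudate liver lobe was homogenized in Buffer RLT, and total RNA was column-isolated with DNase treatment. TaqMan qPCR gave relative fold change (2−ΔΔCT) versus vehicle controls, normalized to β-actin. Liver used 4–5 mice/group, one-way ANOVA/Dunnett or Kruskal-Wallis/Dunn.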"}, "[1]": {"settings": "14-days of 3 mg/kg/day oral exposure; ref Chang et al., 2018; cited from earlier work"}, "[2]": {"settings": "PFHxS exposure, 28 days (discussion, approximate)"}, "[3]": {"settings": "all three concentrations of PFHxS, 28 days"}},
  "note": "Values joined by “and” are separate entries in the source; they are usually repeats but may differ in a detail not shown here. Equal values may be shown once. “Also recorded” adds a separate entry of the source.",
  "data": [
    {"compound": "O=S(=O)(O)C(F)(F)C(F)(F)C(F)(F)C(F)(F)C(F)(F)C(F)(F)F", "note": "[PFHxS, Perfluorohexane sulfonic acid]", "values": [
      {"measurement": "Liver: bile, increased, hepatocyte, minimal (incidence)", "setting": "B6C3F1 mice; 1.25% PFHxS, 28 days", "value": "5/5 and 5"},
      {"measurement": "Liver: hypertrophy, hepatocyte, marked (incidence)", "setting": "B6C3F1 mice; 1.25% PFHxS, 28 days", "value": 5},
      {"measurement": "Liver: infiltrate, mononuclear cell, mild (incidence)", "setting": "B6C3F1 mice; 1.25% PFHxS, 28 days", "value": "1/5 and 1"},
      {"measurement": "Liver: infiltrate, mononuclear cell, minimal (incidence)", "setting": "B6C3F1 mice; 1.25% PFHxS, 28 days", "value": "2/5 and 2"},
      {"measurement": "Liver: necrosis, mild (incidence)", "setting": "B6C3F1 mice; 1.25% PFHxS, 28 days", "value": "2/5 and 2"},
      {"measurement": "Liver: necrosis, minimal (incidence)", "setting": "B6C3F1 mice; 1.25% PFHxS, 28 days", "value": "3/5 and 3"},
      {"measurement": "Liver: pigment macrophage, minimal (incidence)", "setting": "B6C3F1 mice; 1.25% PFHxS, 28 days", "value": "4/5 and 4"},
      {"measurement": "Spleen: decreased cellularity, lymphocyte, mild (incidence)", "setting": "B6C3F1 mice; 1.25% PFHxS, 28 days", "value": "2/5 and 2"},
      {"measurement": "Liver: bile, increased, hepatocyte, minimal (incidence)", "setting": "B6C3F1 mice; 2.5% PFHxS, 28 days", "value": "5/5 and 5"},
      {"measurement": "Liver: hypertrophy, hepatocyte, marked (incidence)", "setting": "B6C3F1 mice; 2.5% PFHxS, 28 days", "value": 5},
      {"measurement": "Liver: infiltrate, mononuclear cell, mild (incidence)", "setting": "B6C3F1 mice; 2.5% PFHxS, 28 days", "value": 0},
      {"measurement": "Liver: infiltrate, mononuclear cell, minimal (incidence)", "setting": "B6C3F1 mice; 2.5% PFHxS, 28 days", "value": "2/5 and 2"},
      {"measurement": "Liver: necrosis, mild (incidence)", "setting": "B6C3F1 mice; 2.5% PFHxS, 28 days", "value": "1/5 and 1"},
      {"measurement": "Liver: necrosis, minimal (incidence)", "setting": "B6C3F1 mice; 2.5% PFHxS, 28 days", "value": "4/5 and 4"},
      {"measurement": "Liver: pigment macrophage, minimal (incidence)", "setting": "B6C3F1 mice; 2.5% PFHxS, 28 days", "value": "5/5 and 5"},
      {"measurement": "Spleen: decreased cellularity, lymphocyte, mild (incidence)", "setting": "B6C3F1 mice; 2.5% PFHxS, 28 days", "value": "4/5 and 4"},
      {"measurement": "Liver: bile, increased, hepatocyte, minimal (incidence)", "setting": "B6C3F1 mice; 5% PFHxS, 28 days", "value": "5/5 and 5"},
      {"measurement": "Liver: hypertrophy, hepatocyte, marked (incidence)", "setting": "B6C3F1 mice; 5% PFHxS, 28 days", "value": 5},
      {"measurement": "Liver: infiltrate, mononuclear cell, mild (incidence)", "setting": "B6C3F1 mice; 5% PFHxS, 28 days", "value": 0},
      {"measurement": "Liver: infiltrate, mononuclear cell, minimal (incidence)", "setting": "B6C3F1 mice; 5% PFHxS, 28 days", "value": "1/5 and 1"},
      {"measurement": "Liver: necrosis, mild (incidence)", "setting": "B6C3F1 mice; 5% PFHxS, 28 days", "value": "1/5 and 1"},
      {"measurement": "Liver: necrosis, minimal (incidence)", "setting": "B6C3F1 mice; 5% PFHxS, 28 days", "value": "4/5 and 4"},
      {"measurement": "Liver: pigment macrophage, minimal (incidence)", "setting": "B6C3F1 mice; 5% PFHxS, 28 days", "value": "4/5 and 4"},
      {"measurement": "Spleen: decreased cellularity, lymphocyte, mild (incidence)", "setting": "B6C3F1 mice; 5% PFHxS, 28 days", "value": "5/5 and 5"},
      {"measurement": "Skin irritation at the site of application", "setting": "B6C3F1 mice; PFHxS dermal exposure", "value": "no skin irritation"},
      {"measurement": "Skin histopathology at the dosing site", "setting": "B6C3F1 mice; PFHxS dermal, 28 days", "value": "No microscopic abnormalities; also recorded: no histopathological changes"},
      {"measurement": "Liver Cyp7a1 gene expression", "setting": "liver; 1.25% PFHxS, 28 days", "value": "Decreases"},
      {"measurement": "Liver Pparδ gene expression", "setting": "liver; 1.25% and 2.5% PFHxS, 28 days", "value": "decrease"},
      {"measurement": "Liver Pparγ gene expression", "setting": "liver; 1.25% and 5% PFHxS, 28 days", "value": "increase"},
      {"measurement": "Liver Pparα gene expression", "setting": "liver; 1.25-5% PFHxS, 28 days", "value": "No change"},
      {"measurement": "Liver Apoa1 gene expression", "setting": "liver; 2.5% PFHxS, 28 days", "value": "Decreases"},
      {"measurement": "Liver Serpine1 gene expression, fold increase", "setting": "liver; 2.5% PFHxS, 28 days", "value": 52, "unit": "fold"},
      {"measurement": "Liver Acox1 gene expression, fold increase", "setting": "liver; 5% PFHxS, 28 days", "value": 6.7, "unit": "fold"},
      {"measurement": "Liver Avpr1a gene expression", "setting": "liver; 5% PFHxS, 28 days", "value": "Decreases"},
      {"measurement": "Liver Cd36 gene expression, fold increase", "setting": "liver; 5% PFHxS, 28 days", "value": 23, "unit": "fold"},
      {"measurement": "Liver Cpt1b gene expression, fold increase", "setting": "liver; 5% PFHxS, 28 days", "value": 33, "unit": "fold"},
      {"measurement": "Liver Cyp4a10 gene expression, fold increase", "setting": "liver; 5% PFHxS, 28 days", "value": 22, "unit": "fold"},
      {"measurement": "Liver Ehhadh gene expression, fold increase", "setting": "liver; 5% PFHxS, 28 days", "value": 61, "unit": "fold"},
      {"measurement": "Liver Lpl gene expression, fold increase", "setting": "liver; 5% PFHxS, 28 days", "value": 30, "unit": "fold"},
      {"measurement": "Liver Pla2g12a gene expression, fold increase", "setting": "liver; 5% PFHxS, 28 days", "value": 16, "unit": "fold"},
      {"measurement": "Liver Acox1 gene expression, fold increase", "setting": "liver; [2]", "value": "~ 6 fold"},
      {"measurement": "Liver Ehhadh gene expression, fold increase", "setting": "liver; [2]", "value": "~ 50 fold"},
      {"measurement": "Liver Cd36 gene expression, fold increase", "setting": "liver; [3]", "value": "~ 25 fold"},
      {"measurement": "Liver Lpl gene expression, fold increase", "setting": "liver; [3]", "value": "~ 25 fold"},
      {"measurement": "Serum concentration", "setting": "[1]", "value": 180, "unit": "µg/mL"}
    ]}
  ]
}
